In ChEMBL document CHEMBL1138555, “N-acylated and N,N'-diacylated imidazolidine-2-thione derivatives and N,N'-diacylated tetrahydropyrimidine-2(1H)-thione analogues: synthesis and antiproliferative activity” (Eur J Med Chem, 2009):

Legend:
[1] = system: MT4; test: Antiproliferative activity against human MT4 cells assessed as reduction of growth by MTT assay; format: functional, cell-based
Summary of the method: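 MT-4 lymphoblastoid T cells (ATCC) in RPMI 1640 with 10% FCS, penicillin/streptomycin, checked for mycoplasma. 1 × 10⁴ mock-infected cells per well with serial dilutions from a 100 mM DMSO stock. Incubated 4 days at 37 °C, viable cells counted by MTT. IC50 versus untreated controls by linear regression. Mean of three separate experiments.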

[2] = system: CCRF-CEM; test: Growth inhibition of human CCRF-CEM cells after 48 hrs by sulforhodamine B assay; format: functional
Summary of the method: (§1)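 NCI screen panel. Five 10-fold concentrations from 10^-4 to 10^-8 M. Exposure for the last 48 h of a 72 h incubation. Growth estimated by sulforhodamine B protein assay. GI50 is the concentration giving 50% growth inhibition. Where that level was not reached or was exceeded, the value is given as above or below the highest or lowest concentration tested.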

[3] = system: K562; test: Growth inhibition of human K562 cells after 48 hrs by sulforhodamine B assay; format: functional; conditions: K562, 48 h; summary of the method: as §1
[4] = system: MOLT-4; test: Growth inhibition of human MOLT4 cells after 48 hrs by sulforhodamine B assay; format: functional; conditions: MOLT-4, 48 h; summary of the method: as §1
[5] = system: A549; test: Growth inhibition of human A549 cells after 48 hrs by sulforhodamine B assay; format: functional; conditions: A549, 48 h; summary of the method: as §1
[6] = system: EKVX; test: Growth inhibition of human EKVX cells after 48 hrs by sulforhodamine B assay; format: functional; summary of the method: as §1
[7] = system: HOP-62; test: Growth inhibition of human HOP62 cells after 48 hrs by sulforhodamine B assay; format: functional; conditions: HOP-62, 48 h; summary of the method: as §1
[8] = system: HOP-92; test: Growth inhibition of human HOP92 cells after 48 hrs by sulforhodamine B assay; format: functional; conditions: HOP-92, 48 h; summary of the method: as §1
[9] = system: NCI-H226; test: Growth inhibition of human NCI-H226 cells after 48 hrs by sulforhodamine B assay; format: functional; conditions: NCI-H226, 48 h; summary of the method: as §1
[10] = system: NCI-H322M; test: Growth inhibition of human NCI-H322M cells after 48 hrs by sulforhodamine B assay; format: functional; summary of the method: as §1
[11] = system: NCI-H460; test: Growth inhibition of human NCI-H460 cells after 48 hrs by sulforhodamine B assay; format: functional; conditions: NCI-H460, 48 h; summary of the method: as §1
[12] = system: COLO 205; test: Growth inhibition of human COLO205 cells after 48 hrs by sulforhodamine B assay; format: functional; conditions: COLO 205, 48 h; summary of the method: as §1
[13] = system: HCT-116; test: Growth inhibition of human HCT116 cells after 48 hrs by sulforhodamine B assay; format: functional; conditions: HCT-116, 48 h; summary of the method: as §1
[14] = system: HCT-15; test: Growth inhibition of human HCT15 cells after 48 hrs by sulforhodamine B assay; format: functional; conditions: HCT-15, 48 h; summary of the method: as §1
[15] = system: KM12; test: Growth inhibition of human KM12 cells after 48 hrs by sulforhodamine B assay; format: functional; conditions: KM12, 48 h; summary of the method: as §1
[16] = system: SW-620; test: Growth inhibition of human SW620 cells after 48 hrs by sulforhodamine B assay; format: functional; conditions: SW-620, 48 h
Summary of the method: (§2)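 NCI in vitro panel screen. Compounds tested at five 10-fold dilutions, 10^-4 to 10^-8 M. Cells in 96-well plates were exposed for the last 48 h of a 72 h incubation. Viability/growth was read by sulforhodamine B protein assay. GI50 is the concentration giving 50% growth inhibition. Values beyond the tested range are reported as greater or less than the maximum or minimum concentration.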

[17] = system: SF-268; test: Growth inhibition of human SF268 cells after 48 hrs by sulforhodamine B assay; format: functional; conditions: SF-268, 48 h; summary of the method: as §1
[18] = system: SF-295; test: Growth inhibition of human SF295 cells after 48 hrs by sulforhodamine B assay; format: functional; conditions: SF-295, 48 h; summary of the method: as §1
[19] = system: SNB-75; test: Growth inhibition of human SNB75 cells after 48 hrs by sulforhodamine B assay; format: functional; conditions: SNB-75, 48 h; summary of the method: as §2
[20] = system: U-251; test: Growth inhibition of human U251 cells after 48 hrs by sulforhodamine B assay; format: functional; conditions: U-251, 48 h; summary of the method: as §2
[21] = system: LOX IMVI; test: Growth inhibition of human LOXIMVI cells after 48 hrs by sulforhodamine B assay; format: functional; summary of the method: as §1
[22] = system: Malme-3M; test: Growth inhibition of human MALME-3M cells after 48 hrs by sulforhodamine B assay; format: functional; summary of the method: as §1
[23] = system: M14; test: Growth inhibition of human M14 cells after 48 hrs by sulforhodamine B assay; format: functional; conditions: M14, 48 h; summary of the method: as §1
[24] = system: UACC-257; test: Growth inhibition of human UACC257 cells after 48 hrs by sulforhodamine B assay; format: functional; conditions: UACC-257, 48 h; summary of the method: as §2
[25] = system: UACC-62; test: Growth inhibition of human UACC62 cells after 48 hrs by sulforhodamine B assay; format: functional; conditions: UACC-62, 48 h; summary of the method: as §2
[26] = system: IGROV-1; test: Growth inhibition of human IGROV1 cells after 48 hrs by sulforhodamine B assay; format: functional; conditions: IGROV-1, 48 h; summary of the method: as §1
[27] = system: OVCAR-3; test: Growth inhibition of human OVCAR-3 cells after 48 hrs by sulforhodamine B assay; format: functional; conditions: OVCAR-3, 48 h; summary of the method: as §1
[28] = system: OVCAR-5; test: Growth inhibition of human OVCAR5 cells after 48 hrs by sulforhodamine B assay; format: functional; conditions: OVCAR-5, 48 h; summary of the method: as §1
[29] = system: SK-OV-3; test: Growth inhibition of human SKOV3 cells after 48 hrs by sulforhodamine B assay; format: functional; conditions: SK-OV-3, 48 h; summary of the method: as §1
[30] = system: 786-0; test: Growth inhibition of human 786-0 cells after 48 hrs by sulforhodamine B assay; format: functional; conditions: 786-0, 48 h; summary of the method: as §1
[31] = system: A498; test: Growth inhibition of human A498 cells after 48 hrs by sulforhodamine B assay; format: functional; conditions: A498, 48 h; summary of the method: as §1
[32] = system: CAKI-1; test: Growth inhibition of human Caki1 cells after 48 hrs by sulforhodamine B assay; format: functional; conditions: CAKI-1, 48 h; summary of the method: as §1
[33] = system: RXF 393; test: Growth inhibition of human RXF393 cells after 48 hrs by sulforhodamine B assay; format: functional; conditions: RXF 393, 48 h; summary of the method: as §1
[34] = system: SN12C; test: Growth inhibition of human SN12C cells after 48 hrs by sulforhodamine B assay; format: functional; summary of the method: as §2
[35] = system: TK-10; test: Growth inhibition of human TK10 cells after 48 hrs by sulforhodamine B assay; format: functional; conditions: TK-10, 48 h; summary of the method: as §2
[36] = system: PC-3; test: Growth inhibition of human PC3 cells after 48 hrs by sulforhodamine B assay; format: functional; conditions: PC-3, 48 h; summary of the method: as §1
[37] = system: MCF7; test: Growth inhibition of human MCF7 cells after 48 hrs by sulforhodamine B assay; format: functional; conditions: MCF7, 48 h; summary of the method: as §1
[38] = system: NCI/ADR-RES; test: Growth inhibition of human NCI/ADR-RES cells after 48 hrs by sulforhodamine B assay; format: functional; summary of the method: as §1
[39] = system: MDA-MB-231; test: Growth inhibition of human MDA-MB-231 cells after 48 hrs by sulforhodamine B assay; format: functional; conditions: MDA-MB-231, 48 h; summary of the method: as §1
[40] = system: MDA-MB-435; test: Growth inhibition of human MDA-MB-435 cells after 48 hrs by sulforhodamine B assay; format: functional; conditions: MDA-MB-435, 48 h; summary of the method: as §1
[41] = system: MDA-N; test: Growth inhibition of human MDA-N cells after 48 hrs by sulforhodamine B assay; format: functional
Summary of the method: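 NCI screen panel. Five 10-fold concentrations from 10^-4 to 10^-8 M. Exposure for the last 48 h of a 72 h incubation. Growth estimated by sulforhodamine B protein assay. Where that level was not reached or was exceeded, the value is given as above or below the highest or lowest concentration tested.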

[42] = system: T47D; test: Growth inhibition of human T47D cells after 48 hrs by sulforhodamine B assay; format: functional; summary of the method: as §2

`O=C(c1cccs1)N1CCN(C(=O)c2cccs2)C1=S` gave an IC50 [1] of 11 µM, a GI50 [2] of 2.1 µM and a GI50 [3] of 3.5 µM. For the same compound, the GI50 [4] was 3.2 µM, the GI50 [5] was 4 µM and the GI50 [6] was 15.9 µM. The GI50 [7] was 6.7 µM, the GI50 [8] was 7.2 µM and the GI50 [9] was 15.9 µM. It also gave a GI50 [10] of 15.5 µM, a GI50 [11] of 18.7 µM and a GI50 [12] of 7.7 µM. For the same compound, the GI50 [13] was 11.4 µM, the GI50 [14] was 5.3 µM and the GI50 [15] was 3.4 µM. For the same compound, the GI50 [16] was 4.8 µM, the GI50 [17] was 8.2 µM and the GI50 [18] was 16.7 µM. It also gave a GI50 [19] of 1.4 µM, a GI50 [20] of 7.9 µM and a GI50 [21] of 2.9 µM. The GI50 [22] was 10.3 µM, the GI50 [23] was 3.6 µM and the GI50 [24] was 7.5 µM. It also gave a GI50 [25] of 12.3 µM, a GI50 [26] of 9.6 µM and a GI50 [27] of 3.5 µM. The GI50 [28] was 17.1 µM, the GI50 [29] was 15.9 µM and the GI50 [30] was 2.4 µM. It also gave a GI50 [31] of 15.1 µM, a GI50 [32] of 3.4 µM and a GI50 [33] of 2.9 µM. The GI50 [34] was 2.6 µM, the GI50 [35] was 5.4 µM and the GI50 [36] was 6.1 µM. For the same compound, the GI50 [37] was 3.2 µM, the GI50 [38] was 19.1 µM and the GI50 [39] was 9.4 µM. The GI50 [40] was 2.8 µM, the GI50 [41] was 2.6 µM and the GI50 [42] was 4.6 µM.
`O=CN1CCN(C(=O)c2ccco2)C1=S` showed an IC50 [1] of 9 µM, a GI50 [2] of 3.6 µM and a GI50 [3] of 2.6 µM. The GI50 [4] was 4.6 µM, the GI50 [5] was 12.5 µM and the GI50 [6] was 13.7 µM. For the same compound, the GI50 [7] was 12 µM, the GI50 [8] was 11.5 µM and the GI50 [9] was 28.5 µM. For the same compound, the GI50 [10] was 18.5 µM, the GI50 [11] was 7.3 µM and the GI50 [12] was 8.7 µM. The GI50 [13] was 10.2 µM, the GI50 [14] was 5.6 µM and the GI50 [15] was 5.3 µM. For the same compound, the GI50 [16] was 5.5 µM, the GI50 [17] was 3.9 µM and the GI50 [18] was 21.4 µM. For the same compound, the GI50 [19] was 8.6 µM, the GI50 [20] was 14.1 µM and the GI50 [21] was 3.4 µM. The GI50 [22] was 8.3 µM, the GI50 [23] was 10.7 µM and the GI50 [24] was 11.7 µM. For the same compound, the GI50 [25] was 5 µM, the GI50 [26] was 7.5 µM and the GI50 [27] was 4.2 µM. It also gave a GI50 [28] of 18 µM, a GI50 [29] of 26.6 µM and a GI50 [30] of 3.3 µM. For the same compound, the GI50 [31] was 16.5 µM, the GI50 [32] was 5.1 µM and the GI50 [33] was 3.3 µM. It also gave a GI50 [34] of 5.3 µM, a GI50 [35] of 14.3 µM and a GI50 [36] of 5 µM. For the same compound, the GI50 [37] was 2.7 µM, the GI50 [38] was 24.5 µM and the GI50 [39] was 15.9 µM. It also gave a GI50 [40] of 6.4 µM, a GI50 [41] of 9.1 µM and a GI50 [42] of 4 µM.
